Bioassay records deposited in PubChem by The Scripps Research Institute Molecular Screening Center.
CHRM4 agonist: human M4 muscarinic receptor agonists, primary screen, CHO-K1 cells, Fluo-8 calcium fluorescence; CHO-K1 hM4/Gqi5; vehicle 0%, full acetylcholine response 100%; activation, % at 3 µM; 0.14% of 360,000 active; AID 624127, 2012;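 active = activation above the run mean over all test wells plus 3 SD, cut at about 32% in these data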;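 also: peak over basal fluorescence ratio per well then scaled between controls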
V1R ag counter: agonists of human V1a receptor, primary screen, counter-screen for OXTR agonist project, fluorescence, CHO-V1R cells; Vasopressin V1a receptor (Homo sapiens), P37288; Fluo-8 calcium fluorescence, agonist mode; 0% DMSO, 100% 3 nM vasopressin; activation, % at 3 µM; 0.25% of 320,000 active; AID 2797, 2010;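 active = activation above the mean activation of all tested compounds plus 3 SD, per screening run, cut at about 20% in these data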;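 also: signal is peak over basal fluorescence ratio across a 100 second FLIPR read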
Target sequence (P37288 whole entry, looked up): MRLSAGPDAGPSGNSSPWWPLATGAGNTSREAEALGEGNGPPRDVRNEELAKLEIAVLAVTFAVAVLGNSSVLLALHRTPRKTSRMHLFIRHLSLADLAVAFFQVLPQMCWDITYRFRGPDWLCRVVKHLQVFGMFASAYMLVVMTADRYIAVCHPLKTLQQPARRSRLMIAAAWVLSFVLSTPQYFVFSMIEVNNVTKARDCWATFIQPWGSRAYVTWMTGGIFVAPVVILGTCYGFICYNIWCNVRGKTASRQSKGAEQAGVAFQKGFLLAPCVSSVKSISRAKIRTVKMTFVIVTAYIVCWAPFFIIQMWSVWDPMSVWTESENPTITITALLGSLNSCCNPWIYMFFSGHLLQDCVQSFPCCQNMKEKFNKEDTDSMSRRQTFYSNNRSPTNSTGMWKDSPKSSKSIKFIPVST
CHRM4 PAM: human M4 muscarinic receptor positive allosteric modulators, primary screen, CHO-K1 cells, Fluo-8 calcium fluorescence. CHO-K1 hM4/Gqi5, ACh EC20; 0% = ACh EC20, 100% = maximal ACh. activation, % at 3 µM. 0.4% of 360,000 active. AID 624126, 2012;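 active = activation above its plate's cutoff, the mean activation of sample wells plus 3 SD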
M4 antag: human M4 muscarinic receptor antagonists, primary screen, CHO cells, Fluo-8 calcium fluorescence. Muscarinic acetylcholine receptor M4 (Homo sapiens), P08173. CHO-hM4 cells, ACh EC80. inhibition, % at 3 µM. 0.73% of 360,000 active;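 active = inhibition above its plate's cutoff, the mean inhibition of sample wells plus 3 SD, cut at about 27% in these data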
OXTR potentiate: human OXTR potentiators, primary screen, fluorescence, CHO-OTR cells, Fluo-8 calcium; 0.061% of 320,000 active; AID 2445, 2010; Fluo-8 calcium fluorescence, potentiator mode; 0% = oxytocin EC15, 100% = EC100; Oxytocin receptor (Homo sapiens), P30559; activation, % at 3 µM;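 active = activation above that plate's cutoff, the mean activation of tested compounds plus 3 SD, cut at about 6.6% in these data, passing the limit was not always enough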
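Material: CHO-OTR cells, human receptor; compound dosing: single dose, 3.0 µM nominal final compound concentration; schedule: 6 min compound pre-incubation at room temperature, 100 s kinetic read; measured by: kinetic Fluo-8 calcium fluorescence; read-out basis: % activation vs EC15 and EC100 oxytocin; controls: EC15 oxytocin alone as 0%, 75 nM oxytocin as 100%; replicates: singlicate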
OXTR ag: human OXTR agonists, primary screen, fluorescence, CHO-OTR cells, Fluo-8 calcium | Oxytocin receptor (Homo sapiens), P30559 | Fluo-8 calcium fluorescence; normalized: DMSO 0%, oxytocin 100% | activation, % at 3 µM | 0.32% of 320,000 active | AID 2435, 2010;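 active = activation above the mean of all tested compounds plus 3 SD, cutoff set per screening run, cut at about 20% in these data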;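 also: peak over basal fluorescence ratio from a 100 s FLIPR kinetic read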
Each line names hits and unclear results; the compound was inactive in the other large screens. Only some compounds are listed: those with a hit (about 1.5% of all), similar ones and a draw of the others.

CCOc1nc2cnccc2n(CC(=O)Nc2c(C)cccc2CC)c1=O	none
O=C(O)c1nn(CC(=O)N2CCCCCC2)c(=O)c2ccccc12	none
CN(C)c1ccc(-c2csc(C(O)c3ccc(F)c(F)c3)n2)cc1 (stereo unspecified)	CHRM4 agonist 102, M4 antag 46 (no result: V1R ag counter, OXTR potentiate, OXTR ag)
COc1ccc2c(C#CCCO)c(-c3ccc(S(C)(=O)=O)cc3)sc2c1	M4 antag 32
CCCC1(c2ccccc2)NC(=O)N(CC(=O)NCc2ccc(OC)cc2)C1=O (stereo unspecified)	CHRM4 PAM 21
CCCC(=O)Nc1ccc2c(c1)nc1n2CCOC1	CHRM4 PAM 31.0
COc1ccc2[nH]cc(/C=N/NS(=O)(=O)c3ccc(C)cc3)c2c1	M4 antag 28
CN(Cc1ccc(OC(F)F)cc1)C(=O)c1cccc(S(=O)(=O)N2CCN(c3ccccc3)CC2)c1	M4 antag 39 (no result: V1R ag counter, OXTR potentiate, OXTR ag)
c1ccc2c(c1)CC(N1CCCCC1)c1ccccc1S2 (stereo unspecified)	none
O=C1C=C(c2c(O)ccc3ccccc23)c2ccccc2C1=O	M4 antag 47.4 (no result: V1R ag counter, OXTR potentiate, OXTR ag)
CCOC(=O)c1oc2ccccc2c1NC(=O)C(C)(C)C	none
CC(=O)OCC(=O)N1N=C(c2ccc3ccccc3c2)CC1c1ccccc1 (stereo unspecified)	none
COc1cc(F)ccc1S(=O)(=O)N1CCN(C23CC4CC(CC(C4)C2)C3)CC1	none
N#CCCN(Cc1ccccc1)C(=O)Nc1ccccc1	none
N#C/C(=C/c1ccc(N2CCOCC2)o1)C(=O)NC1CCCCC1	none
O=C(NCCc1cn2ccccc2n1)c1cc(COc2ccc3ncccc3c2)on1	M4 antag 36.4
CC(=O)Nc1cc(-c2cccc(F)c2)cn2c(-c3ccc(F)cc3)cnc12	none (no result: V1R ag counter, OXTR potentiate, OXTR ag)
COc1ccc(NC(C)=O)cc1NC(=O)CN1CCN(C(=O)c2ccco2)CC1	none
COc1cc2c(c(OC)c1OC)CC(=O)N(C)CC2	M4 antag 33
CC(Oc1ccccc1)c1nnc(SCC(=O)NC2CC2)n1C (stereo unspecified)	CHRM4 PAM 20.4
CCCOc1ccc(C(=O)NNC(=S)NC(C)=O)cc1	none
CC(C)c1csc(CN2CCC(N3CCC(C(=O)NCC4CCCO4)CC3)CC2)n1 (stereo unspecified)	none
O=C(CN(CCO)Cc1ccccc1)N1CCN(S(=O)(=O)c2ccccc2)CC1	none (no result: V1R ag counter, OXTR potentiate, OXTR ag)
CC(C)(C)c1ccccc1OCCN1CCCC1	M4 antag 32
COc1cccc(CNC(=O)CN2C(=O)c3ccccc3S2(=O)=O)c1	CHRM4 PAM 25
CCCCC(CC)C(=O)NCCCN1CCN(CCCNC(=O)C(CC)CCCC)CC1 (stereo unspecified)	M4 antag 34
NC1=NC[C@H](Cc2ccc(O)cc2)N1CCC12CC3CC(CC(C3)C1)C2	M4 antag 46.4
CCN1CCC(O)(/C=C/c2ccc(C(C)C)cc2)C(C(=O)/C=C/c2ccc(C(C)C)cc2)C1 (stereo unspecified)	none (no result: V1R ag counter, OXTR potentiate, OXTR ag)
CCc1cc(C(=O)Cc2nc3ccccc3s2)c(O)cc1OCC(=O)O	M4 antag 36
O=C(O)CSCC(=O)N1N=C2/C(=C/c3ccccc3)CCCC2C1c1ccccc1 (stereo unspecified)	CHRM4 PAM 16.1
CN(C)CCN1C(=O)c2ccccc2C1=O	none
OC(C#CCN1CCCCC1)c1ccccc1 (stereo unspecified)	none
CC(=O)C1=CCC(c2ccc(Cl)cc2)N(S(=O)(=O)c2ccccc2)C1 (stereo unspecified)	none (no result: V1R ag counter, OXTR potentiate, OXTR ag)
CCCC(=O)Nc1ccc(C(=O)NNC(=S)NC(=O)c2cccs2)cc1	none
Cc1ncc(C(O)c2ccc(N(C)C)cc2)n1Cc1ccccc1 (stereo unspecified)	none (no result: V1R ag counter, OXTR potentiate, OXTR ag)
CCOc1ccccc1Nc1nc(N)nc(CN2CCCCC2C)n1 (stereo unspecified)	none
CN(C)CCCN(C(=O)c1cccs1)c1nc(-c2ccccc2)cs1	M4 antag 28
CCN1CCN(C(=S)Nc2ccc3nc4n(c(=O)c3c2)CCCCC4)CC1	CHRM4 PAM 26.6
C/C(=N/NC(=O)c1cc(-c2ccccc2)nc2c(Cl)cccc12)c1cccnc1	CHRM4 PAM 26 (no result: V1R ag counter, OXTR potentiate, OXTR ag)
O=C(c1ccc(S(=O)(=O)c2cccc(Cl)c2)c([N+](=O)[O-])c1)N1CCN(c2ccccn2)CC1	M4 antag 44.4
CCN(C(=S)Nc1ccccc1F)C1CCCCC1	none
CNS(=O)(=O)c1ccc(NC(=O)c2ccccn2)cc1	CHRM4 PAM 28.2
CCCC(=O)Nc1ccc(C(=O)NNC(=S)NC(=O)c2ccc(Br)o2)cc1	M4 antag 34.1
CC(C)CC(NC(=O)C(CC(C)C)NC(=O)OC(C)(C)C)C(N)=O (stereo unspecified)	none
c1ccc(COc2ccc(CNCc3cccs3)cc2)cc1	M4 antag 33
CC(C)(CO)NS(=O)(=O)c1ccc2c(c1)C(=NO)c1cc(S(=O)(=O)NC(C)(C)CO)ccc1-2	CHRM4 PAM 21.0
CCOC(=O)c1c(S(=O)(=O)NCC(=O)Nc2ccc(F)cc2F)c(C)n(C)c1C	CHRM4 PAM 17.9
COC(=O)c1ccccc1N=C(SC)N(C)C	none
COC(=O)c1c(C)oc2ccc(N(C(=O)c3ccncc3)S(=O)(=O)c3ccc4ccccc4c3)cc12	M4 antag 33.1
O=C(NC1CC1)C1=C[C@@H](c2ccc(Br)cc2)C[C@@H](OCc2ccc(CO)cc2)O1	none
